Data on eight compounds can be found in ChEMBL document CHEMBL4680335, “Synthesis, anticancer and antimicrobial evaluation of new benzofuran based derivatives: PI3K inhibition, quorum sensing and molecular modeling study” (Bioorg Med Chem, 2021).

The subject of one series is PC-3. Put plainly: Antiproliferative activity against human PC3 cells assessed as reduction in cell growth. It counts as functional, cell-based.
Series [1] has as its system MCF7. Nature of the series: Antiproliferative activity against human MCF7 cells assessed as reduction in cell growth. The series is classed as functional, cell-based.
The next series concerns HepG2. Nature of the series: Antiproliferative activity against human HepG2 cells assessed as reduction in cell growth. The series is classed as functional, cell-based.
The subject of the next series is HeLa. Nature of the series: Antiproliferative activity against human HeLa cells assessed as reduction in cell growth. The series is classed as functional, cell-based.
Series [2] has as its system Staphylococcus aureus. Put plainly: Antibacterial activity against Staphylococcus aureus ATCC 29213 assessed as diameter of zone inhibition at 5 mg/ml incubated for 24 hrs by agar plate diffusion method. The series is classed as functional. To be noted: read-out: DIZ. A digest of the protocol:
(§1)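 Cup (well) agar diffusion in Mueller Hinton agar. Overnight MH broth culture diluted to 0.5 McFarland; 20 μL mixed into MH agar at 50 °C, poured into 9-cm plates. Wells cut with a cork borer and filled with 100 μL compound in DMSO (final 5 mg/mL). DMSO as negative control, ampicillin/clavulanic acid as reference. 37 °C, 24 h; inhibition zone diameter in mm.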

Series [3] concerns Bacillus cereus. Nature of the series: Antibacterial activity against Bacillus cereus UW85 assessed as diameter of zone inhibition at 5 mg/ml incubated for 24 hrs by agar plate diffusion method. It counts as functional. To be noted: read-out: DIZ. A digest of the protocol: as §1
For series [4], the system named is Bacillus cereus. Put plainly: Antibacterial activity against Bacillus cereus UW85 assessed as reduction in bacterial growth incubated for 18 hrs by two-fold serial dilution method. It counts as functional. A digest of the protocol: (§2)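 Broth microdilution per CLSI 2015. Selection: compounds active in agar diffusion. Twofold (1:1) dilutions in 0.1 ml MH broth; inoculum 5 × 10^6 CFU/ml diluted suspension. Ampicillin/clavulanic acid as positive control.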

For series [5], the system named is Staphylococcus aureus. Nature of the series: Antibacterial activity against Staphylococcus aureus ATCC 29213 assessed as reduction in bacterial growth incubated for 18 hrs by two-fold serial dilution method. The series is classed as functional. In a few lines: as §2
Series [6] in a line: Inhibition of quorum sensing in Chromobacterium violaceum ATCC 12472 assessed as inhibition zone at 5 mg/ml incubated for 48 hrs by well diffusion method. It counts as functional. To be noted: read-out: IZ. In a few lines:
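Chromobacterium violaceum ATCC 12472 grown in LB broth at 28 °C, 48 h. 50 μL inoculated into 5 ml soft LB agar and overlaid on LB agar plates. Wells received 100 μL compound in DMSO (5 mg/ml); DMSO as negative control. 28 °C, 48 h. Growth-inhibition radius r1 and pigment-plus-growth radius r2 measured; QS inhibition = r2 − r1 (mm).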
(Agar diffusion results depend on both activity and mobility in agar.)

Series [7] deals with Pseudomonas aeruginosa. Nature of the series: Antibacterial activity against Pseudomonas aeruginosa PAO1 assessed as diameter of zone inhibition at 5 mg/ml incubated for 24 hrs by agar plate diffusion method. It counts as functional. To be noted: read-out: DIZ. A digest of the protocol: as §1
Series [8] deals with Candida albicans. Put plainly: Antifungal activity against Candida albicans CS35 assessed as diameter of zone inhibition at 5 mg/ml incubated for 24 hrs by agar plate diffusion method. It counts as functional. To be noted: read-out: DIZ. A digest of the protocol:
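Cup diffusion using Sabouraud's medium for C. albicans. 100 μL compound in DMSO (5 mg/mL) per well, DMSO as negative control, fluconazole as reference. 37 °C, 24 h; inhibition zone diameter in mm.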

For series [9], the system named is Pseudomonas aeruginosa. Nature of the series: Antibacterial activity against Pseudomonas aeruginosa PAO1 assessed as reduction in bacterial growth incubated for 18 hrs by two-fold serial dilution method. It counts as functional. In a few lines:
as §2

In series [10] the test system is Candida albicans. Put plainly: Antifungal activity against Candida albicans CS35 assessed as reduction in fungal growth incubated for 18 hrs by two-fold serial dilution method. The series is classed as functional. A digest of the protocol: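 Broth microdilution per CLSI M27-A3/M38-A2. Selection: compounds active in agar diffusion. Twofold (1:1) dilutions in 0.1 ml yeast peptone dextrose medium; fluconazole as positive control.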

The test system of series [11] is MCF7. Nature of the series: Induction of apoptosis in human MCF7 cells assessed as early apoptotic cells at […] incubated for 24 hrs by Annexin V-FITC and propidium iodide staining based flow cytometry analysis (reference value: 0.42 %). On the set-up: dose or concentration left out as unconfirmed. The series is classed as functional.
Series [12] is described as follows: Safety index, ratio of IC50 for cytotoxicity against human WI-38 cells to IC50 for antiproliferative activity against human HepG2 cells. It counts as toxicity, cell-based. To be noted: WI-38 cells versus HepG2 cells.
The nature of series [13]: Safety index, ratio of IC50 for cytotoxicity against human WI-38 cells to IC50 for antiproliferative activity against human HeLa cells. It counts as toxicity, cell-based. To be noted: WI-38 cells versus HeLa cells.
In series [14] the target is Phosphatidylinositol 4,5-bisphosphate 3-kinase catalytic subunit alpha isoform (Homo sapiens, UniProt P42336). Put plainly: Inhibition of human PI3Kalpha by ELISA. A digest of the protocol: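 Human PI3Kα activity measured by ELISA in wells coated with a PI3K-specific antibody. Standard or test compound was added at room temperature and absorbance read. A log–log standard curve related absorbance to standard concentration. Percent inhibition was calculated against control, and IC50 was obtained from concentration/inhibition curves.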
A general note: In an ELISA, binding on a coated surface is turned into a signal by an enzyme label.

For series [15], the system named is MCF7. Nature of the series: Induction of apoptosis in human MCF7 cells assessed as accumulation at preG1 phase at […] incubated for 24 hrs by propidium iodide staining based flow cytometry analysis (reference value: 1.78 %). The series is classed as functional. The arrangement: dose or concentration left out as unconfirmed.
Series [16] can be described thus: Safety index, ratio of IC50 for cytotoxicity against human WI-38 cells to IC50 for antiproliferative activity against human MCF7 cells. To be noted: WI-38 cells versus MCF7 cells. It counts as toxicity, cell-based.
Series [17] concerns MCF7. Nature of the series: Induction of cell cycle arrest in human MCF7 cells assessed as accumulation at G0-G1 phase at […] incubated for 24 hrs by propidium iodide staining based flow cytometry analysis (reference value: 53.89 %). The series is classed as functional. On the set-up: dose or concentration left out as unconfirmed.
The subject of series [18] is MCF7. Nature of the series: Induction of cell cycle arrest in human MCF7 cells assessed as accumulation at G2/M phase at […] incubated for 24 hrs by propidium iodide staining based flow cytometry analysis (reference value: 9.85 %). The arrangement: dose or concentration left out as unconfirmed. It counts as functional. (In flow cytometry, cells or beads pass a laser one at a time.)

The subject of series [19] is MCF7. Nature of the series: Induction of cell cycle arrest in human MCF7 cells assessed as accumulation at S phase at […] incubated for 24 hrs by propidium iodide staining based flow cytometry analysis (reference value: 36.26 %). The series is classed as functional. On the set-up: dose or concentration left out as unconfirmed.
A short description of series [20]: Safety index, ratio of IC50 for cytotoxicity against human WI-38 cells to IC50 for antiproliferative activity against human PC-3 cells. It counts as toxicity, cell-based. To be noted: WI-38 cells versus PC-3 cells.
The test system of series [21] is MCF7. Put plainly: Induction of apoptosis in human MCF7 cells assessed as necrotic cells at […] incubated for 24 hrs by Annexin V-FITC and propidium iodide staining based flow cytometry analysis (reference value: 1.21 %). It counts as functional. The arrangement: dose or concentration left out as unconfirmed.
The next series deals with WI-38. Put plainly: Cytotoxicity against human WI38 cells by MTT assay. It counts as cell-based.
For series [22], the system named is MCF7. Put plainly: Induction of apoptosis in human MCF7 cells assessed as late apoptotic cells at […] incubated for 24 hrs by Annexin V-FITC and propidium iodide staining based flow cytometry analysis (reference value: 0.15 %). It counts as functional. On the set-up: dose or concentration left out as unconfirmed.

≈ marks a conversion by molar mass, not a printed value.

Phosphatidylinositol 4,5-bisphosphate 3-kinase catalytic subunit alpha isoform, sequence (P42336 whole entry, canonical isoform): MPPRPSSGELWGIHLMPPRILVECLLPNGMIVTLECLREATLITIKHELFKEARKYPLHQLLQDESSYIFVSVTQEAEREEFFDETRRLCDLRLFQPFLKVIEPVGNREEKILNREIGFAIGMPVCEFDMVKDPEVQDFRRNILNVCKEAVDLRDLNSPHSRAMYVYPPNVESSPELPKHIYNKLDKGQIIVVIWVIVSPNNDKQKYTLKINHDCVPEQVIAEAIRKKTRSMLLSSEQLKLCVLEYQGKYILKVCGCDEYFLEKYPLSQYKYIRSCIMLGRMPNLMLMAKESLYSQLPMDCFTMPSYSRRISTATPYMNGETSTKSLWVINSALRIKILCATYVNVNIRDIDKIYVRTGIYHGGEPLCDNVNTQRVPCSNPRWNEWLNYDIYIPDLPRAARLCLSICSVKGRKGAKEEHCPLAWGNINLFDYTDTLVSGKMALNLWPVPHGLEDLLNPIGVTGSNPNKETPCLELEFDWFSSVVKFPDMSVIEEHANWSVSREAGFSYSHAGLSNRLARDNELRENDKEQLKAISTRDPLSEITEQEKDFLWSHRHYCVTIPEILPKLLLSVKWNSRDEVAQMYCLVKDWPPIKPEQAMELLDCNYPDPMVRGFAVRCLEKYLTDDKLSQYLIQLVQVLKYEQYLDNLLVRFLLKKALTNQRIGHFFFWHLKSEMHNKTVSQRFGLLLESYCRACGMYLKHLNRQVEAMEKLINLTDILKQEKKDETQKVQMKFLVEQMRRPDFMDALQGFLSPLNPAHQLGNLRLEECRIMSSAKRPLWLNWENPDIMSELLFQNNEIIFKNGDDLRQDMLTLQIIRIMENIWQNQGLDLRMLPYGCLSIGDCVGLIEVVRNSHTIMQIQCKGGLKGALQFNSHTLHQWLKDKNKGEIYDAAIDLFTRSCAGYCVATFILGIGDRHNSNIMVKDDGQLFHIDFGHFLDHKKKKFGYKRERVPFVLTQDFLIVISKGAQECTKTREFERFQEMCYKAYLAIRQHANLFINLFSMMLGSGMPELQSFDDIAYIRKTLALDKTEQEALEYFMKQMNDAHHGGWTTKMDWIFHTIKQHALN

Consider `C/C(=N\Nc1nc(-c2ccc(Cl)cc2)cs1)c1cc2ccccc2o1`, for which the IC50 is 38.1 µM with PC-3, 29.9 µM in the series on MCF7 [1], 23.2 µM in the series with HepG2 and 26.6 µM in the series with HeLa.
For the compound `COc1ccc(/N=N/C(C=O)=C(/O)c2cc3ccccc3o2)cc1`, the IC50 in the series with PC-3 is 56.3 µM; with HepG2, 42.1 µM. Besides, the zone of inhibition at 5000 µg/mL with Staphylococcus aureus [2] is 7 mm; in the series on Bacillus cereus [3], 5 mm. Further, the MIC with Bacillus cereus [4] was determined as 265 µg/mL (≈ 822 µM); with Staphylococcus aureus [5], 128 µg/mL (≈ 397 µM).
As for `CN1CCN(C(=S)Cc2cc3ccccc3o2)CC1`, the IC50 in the series with PC-3 was 83.8 µM; in the series on MCF7 [1] it was 73.5 µM; with HepG2, 64.5 µM.
Take `COc1ccc(-c2csc(N/N=C(\C)c3cc4ccccc4o3)n2)cc1`: the IC50 worked out at 28.9 µM in the series with PC-3, 18.9 µM in the series on MCF7 [1], 15.7 µM in the series on HepG2 and 18.7 µM in the series on HeLa. The zone of inhibition at 5000 µg/mL in series [6] worked out at 3 mm.
As for `C/C(=N\Nc1nc(-c2ccc(Br)cc2)cs1)c1cc2ccccc2o1`, the IC50 was found to be 45.2 µM in the series on PC-3, 33.2 µM in the series on MCF7 [1], 27.7 µM with HepG2 and 32.7 µM in the series on HeLa.
Turning to `COc1ccc(C(=O)CSC(=S)N/N=C(\C)c2cc3ccccc3o2)cc1`, the IC50 in the series on PC-3 was found to be 73.3 µM; with MCF7 [1] it was 38.4 µM; in the series on HepG2, 31.9 µM; in the series with HeLa it was 46.9 µM. Moreover, the zone of inhibition at 5000 µg/mL came out at 8 mm in the series with Pseudomonas aeruginosa [7] and 5 mm in the series with Candida albicans [8]. The MIC was 512 µg/mL (≈ 1280 µM) in the series with Pseudomonas aeruginosa [9] and 256 µg/mL (≈ 642 µM) with Candida albicans [10].
In the case of `Cc1ccc(/N=N/C(C=O)=C(/O)c2cc3ccccc3o2)cc1`, the IC50 was 62 µM in the series on PC-3, 58.6 µM in the series with MCF7 [1] and 46.8 µM with HepG2. The zone of inhibition at 5000 µg/mL with Staphylococcus aureus [2] was determined as 6 mm; with Pseudomonas aeruginosa [7], 10 mm. Further, the minimum inhibitory concentration (MIC) in the series on Bacillus cereus [4] was determined as 256 µg/mL (≈ 836 µM); with Staphylococcus aureus [5], 128 µg/mL (≈ 418 µM); in the series on Pseudomonas aeruginosa [9], 512 µg/mL (≈ 1670 µM).
On to `CCOC(=O)Cc1csc(N/N=C(\C)c2cc3ccccc3o2)n1`, for which the IC50 in the series on PC-3 worked out at 13.1 µM; in the series with MCF7 [1] it was 6.55 µM; in [14], 7.8 µM; in the series with HeLa, 9.26 µM; in the series with WI-38, 36.8 µM. In addition, the Activity turned out to be 3.27% in the series with MCF7 [11]; 17.66% in the series with MCF7 [15]; 43.95% in the series with MCF7 [17]; 22.34% with MCF7 [18]; 33.71% in the series on MCF7 [19]; 6.29% in the series with MCF7 [21]. Also, the Activity in the series with MCF7 [22] was found to be 8.1%. The selectivity ratio in series [12] was 4.75; in series [13], 3.97; in [16], 5.61; in series [20] it was 2.8. The zone of inhibition at 5000 µg/mL in series [6] was found to be 3 mm.

The IC50 is the concentration that inhibits the measured activity by half. Broadly, the MIC is the least concentration at which growth counts as inhibited.
